From ChEMBL document CHEMBL1641444, “Synthesis and evaluation of 6-[1-(2-[(18)F]fluoro-3-pyridyl)-5-methyl-1H-1,2,3-triazol-4-yl]quinoline for positron emission tomography imaging of the metabotropic glutamate receptor type 1 in brain” (Bioorg Med Chem, 2011)

How the values were obtained:
Liver [1] = assay: Biodistribution in liver of Sprague-Dawley rat at 17 MBq, iv after 5 mins by dissection method; format: ADME, organism-based; settings: in vivo
Summary of the method: (§1)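 [¹⁸F]7a in saline (average 17 MBq/200 µL, 0.11 nmol) was given by tail vein. Rats were killed by cervical dislocation at 5, 15 or 30 min, with three rats per time point. Tissue radioactivity was measured by gamma counting, decay-corrected and expressed as %ID per gram of wet tissue.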

Spleen [2] = assay: Biodistribution in spleen of Sprague-Dawley rat at 17 MBq, iv after 5 mins by dissection method; format: ADME, organism-based; settings: in vivo; summary of the method: as §1
[3] = Biodistribution in small intestine of Sprague-Dawley rat at 17 MBq, iv after 5 mins by dissection method; format: ADME, organism-based; settings: in vivo; summary of the method: as §1
Pancreas = assay: Biodistribution in pancreas of Sprague-Dawley rat at 17 MBq, iv after 5 mins by dissection method; format: ADME, organism-based; settings: in vivo; summary of the method: as §1
Muscle tissue [4] = assay: Biodistribution in muscle of Sprague-Dawley rat at 17 MBq, iv after 5 mins by dissection method; format: ADME, organism-based; settings: in vivo; summary of the method: as §1
Cerebellum [5] = assay: Biodistribution in cerebellum of Sprague-Dawley rat at 17 MBq, iv after 5 mins by dissection method; format: ADME, organism-based; settings: in vivo
Summary of the method: (§2)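 The [18F]ligand was given to rats as a saline solution (average 17 MBq, about 0.11 nmol) via the tail vein. Three rats per time point were killed by cervical dislocation at 5, 15 and 30 min. Dissected tissues were gamma-counted with decay correction, and results are expressed as % injected dose per gram of wet tissue.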

Hippocampus [6] = assay: Biodistribution in hippocampus of Sprague-Dawley rat at 17 MBq, iv after 5 mins by dissection method; format: ADME, organism-based; settings: in vivo; summary of the method: as §2
Thalamus = assay: Biodistribution in thalamus of Sprague-Dawley rat at 17 MBq, iv after 5 mins by dissection method; format: ADME, organism-based; settings: in vivo; summary of the method: as §1
[7] = Biodistribution in olfactory bulb of Sprague-Dawley rat at 17 MBq, iv after 5 mins by dissection method; format: ADME, organism-based; settings: in vivo; summary of the method: as §1
[8] = Biodistribution in pons-medulla of Sprague-Dawley rat at 17 MBq, iv after 5 mins by dissection method; format: ADME, organism-based; settings: in vivo; summary of the method: as §1
Blood = assay: Biodistribution in blood of Sprague-Dawley rat at 17 MBq, iv after 15 mins by dissection method; format: ADME, organism-based; settings: in vivo, 0.25 h; summary of the method: as §2
Heart [9] = assay: Biodistribution in heart of Sprague-Dawley rat at 17 MBq, iv after 15 mins by dissection method; format: ADME, organism-based; settings: in vivo, 0.25 h; summary of the method: as §2
Liver [10] = assay: Biodistribution in liver of Sprague-Dawley rat at 17 MBq, iv after 15 mins by dissection method; format: ADME, organism-based; settings: in vivo, 0.25 h; summary of the method: as §2
Spleen [11] = assay: Biodistribution in spleen of Sprague-Dawley rat at 17 MBq, iv after 15 mins by dissection method; format: ADME, organism-based; settings: in vivo, 0.25 h; summary of the method: as §1
Bone [12] = assay: Biodistribution in bone of Sprague-Dawley rat at 17 MBq, iv after 15 mins by dissection method; format: ADME, organism-based, Bone element; settings: in vivo, 0.25 h; summary of the method: as §2
Cerebellum [13] = assay: Biodistribution in cerebellum of Sprague-Dawley rat at 17 MBq, iv after 15 mins by dissection method; format: ADME, organism-based; settings: in vivo, 0.25 h; summary of the method: as §2
Hippocampus [14] = assay: Biodistribution in hippocampus of Sprague-Dawley rat at 17 MBq, iv after 15 mins by dissection method; format: ADME, organism-based; settings: in vivo, 0.25 h; summary of the method: as §2
Striatum = assay: Biodistribution in striatum of Sprague-Dawley rat at 17 MBq, iv after 15 mins by dissection method; format: ADME, organism-based; settings: in vivo, 0.25 h; summary of the method: as §1
[15] = Biodistribution in pons-medulla of Sprague-Dawley rat at 17 MBq, iv after 15 mins by dissection method; format: ADME, organism-based; settings: in vivo, 0.25 h; summary of the method: as §1
Heart [16] = assay: Biodistribution in heart of Sprague-Dawley rat at 17 MBq, iv after 30 mins by dissection method; format: ADME, organism-based; settings: in vivo, 0.5 h; summary of the method: as §2
Lung = assay: Biodistribution in lung of Sprague-Dawley rat at 17 MBq, iv after 30 mins by dissection method; format: ADME, organism-based; settings: in vivo, 0.5 h; summary of the method: as §1
Liver [17] = assay: Biodistribution in liver of Sprague-Dawley rat at 17 MBq, iv after 30 mins by dissection method; format: ADME, organism-based; settings: in vivo, 0.5 h; summary of the method: as §1
Kidney = assay: Biodistribution in kidney of Sprague-Dawley rat at 17 MBq, iv after 30 mins by dissection method; format: ADME, organism-based; settings: in vivo, 0.5 h; summary of the method: as §2
Muscle tissue [18] = assay: Biodistribution in muscle of Sprague-Dawley rat at 17 MBq, iv after 30 mins by dissection method; format: ADME, organism-based; settings: in vivo, 0.5 h; summary of the method: as §1
Bone [19] = assay: Biodistribution in bone of Sprague-Dawley rat at 17 MBq, iv after 30 mins by dissection method; format: ADME, organism-based, Bone element; settings: in vivo, 0.5 h; summary of the method: as §2
[20] = Biodistribution in whole brain of Sprague-Dawley rat at 17 MBq, iv after 30 mins by dissection method; format: ADME, organism-based; settings: in vivo, 0.5 h; summary of the method: as §1
Cerebral cortex = assay: Biodistribution in cerebral cortex of Sprague-Dawley rat at 17 MBq, iv after 30 mins by dissection method; format: ADME, organism-based; settings: in vivo, 0.5 h; summary of the method: as §2
[21] = Biodistribution in pons-medulla of Sprague-Dawley rat at 17 MBq, iv after 30 mins by dissection method; format: ADME, organism-based; settings: in vivo, 0.5 h; summary of the method: as §1
[22] = Fraction unbound in Sprague-Dawley rat plasma after 15 mins by ultra-filtration method; format: ADME; settings: 0.25 h
Summary of the method: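 Plasma protein binding was measured by ultrafiltration. Blood was spun at 3900 rpm for 5 min at 4 °C to obtain plasma. 40 µL of plasma was centrifuged in a filter unit at 2000 rpm for 15 min at 25 °C, and a saline control was run the same way. Free fraction was taken as ultrafiltrate/plasma radioactivity, corrected for a stick factor.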

[23] = Octanol-sodium phosphate buffer partition coefficient, log D of the compound at pH 7.4; format: physicochemical
Summary of the method: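 [¹⁸F]7a (radiochemical purity 100%, about 150,000 cpm) was mixed with n-octanol (3.0 g) and 0.1 M sodium phosphate buffer pH 7.40 (3.0 g). The mix was vortexed for 3 min at room temperature, then centrifuged at 3500 rpm for 5 min. Assays were run in triplicate.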

[24] = Ratio of drug uptake in Sprague-Dawley rat thalamus to medulla at 17 MBq, iv after 10 to 15 mins by small-animal PET; settings: in vivo
[25] = Ratio of drug uptake in Sprague-Dawley rat striatum to medulla at 17 MBq, iv after 10 to 15 mins by small-animal PET; settings: in vivo
[26] = Ratio of drug uptake in Sprague-Dawley rat cerebellum to medulla at 17 MBq, iv after 10 to 15 mins by small-animal PET; settings: in vivo
[27] = Ratio of drug uptake in Sprague-Dawley rat hippocampus to medulla at 17 MBq, iv after 10 to 15 mins by small-animal PET; settings: in vivo
[28] = Ratio of drug uptake in Sprague-Dawley rat cerebral cortex to medulla at 17 MBq, iv after 10 to 15 mins by small-animal PET; settings: in vivo
[29] = Metabolic stability in plasma of ddy mouse assessed as reduction of parent compound level at 3.7 MBq, iv after 5 mins by HPLC analysis; parameters: scale not given: the % may be the effect or the level left
[30] = Metabolic stability in plasma of ddy mouse assessed as reduction of parent compound level at 3.7 MBq, iv after 30 mins by HPLC analysis; parameters: scale not given: the % may be the effect or the level left; settings: 0.5 h
[31] = tested on: Cerebellum (Mus musculus); assay: Metabolic stability in cerebellum of mouse assessed as reduction of parent compound level at 3.7 MBq, iv after 30 mins by HPLC analysis; parameters: scale not given: the % may be the effect or the level left; settings: in vivo, 0.5 h

- Drug uptake (Liver [1]): 2.3 % ID/g
- Drug uptake (Spleen [2]): 0.43 % ID/g
- Drug uptake [3]: 3.06 % ID/g
- Drug uptake (Pancreas): 0.75 % ID/g
- Drug uptake (Muscle tissue [4]): 0.28 % ID/g
- Drug uptake (Cerebellum [5]): 1.21 % ID/g
- Drug uptake (Hippocampus [6]): 0.58 % ID/g
- Drug uptake (Thalamus): 0.73 % ID/g
- Drug uptake [7]: 0.52 % ID/g
- Drug uptake [8]: 0.47 % ID/g
- Drug uptake (Blood): 0.26 % ID/g
- Drug uptake (Heart [9]): 0.24 % ID/g
- Drug uptake (Liver [10]): 2.04 % ID/g
- Drug uptake (Spleen [11]): 0.25 % ID/g
- Drug uptake (Bone [12]): 0.15 % ID/g
- Drug uptake (Cerebellum [13]): 0.54 % ID/g
- Drug uptake (Hippocampus [14]): 0.22 % ID/g
- Drug uptake (Striatum): 0.23 % ID/g
- Drug uptake [15]: 0.21 % ID/g
- Drug uptake (Heart [16]): 0.16 % ID/g
- Drug uptake (Lung): 0.17 % ID/g
- Drug uptake (Liver [17]): 1.93 % ID/g
- Drug uptake (Kidney): 0.39 % ID/g
- Drug uptake (Muscle tissue [18]): 0.1 % ID/g
- Drug uptake (Bone [19]): 0.22 % ID/g
- Drug uptake [20]: 0.11 % ID/g
- Drug uptake (Cerebral cortex): 0.09 % ID/g
- Drug uptake [21]: 0.13 % ID/g
- Activity [22]: 8.5%
- logD [23]: 2.53
- Ratio [24]: 1.91
- Ratio [25]: 1.55
- Ratio [26]: 3.73
- Ratio [27]: 1.42
- Ratio [28]: 1.31
- Stability [29]: 57%
- Stability [30]: 4%
- Stability [31]: 67%
Structure (SMILES): Cc1c(-c2ccc3ncccc3c2)nnn1-c1cccnc1[18F]
